Results taken from ChEMBL document CHEMBL2331090, “Benzoquinones and terphenyl compounds as phosphodiesterase-4B inhibitors from a fungus of the order Chaetothyriales (MSX 47445)” (J Nat Prod, 2013).
In brackets after ≈: the same amount, converted by molar mass. Activity calls are given as the source filed them. The rule behind the calls is not given here.

Legend:
[1] = test system: NCI-H460; assay: Cytotoxicity against human H460 cells; type: functional, cell-based
Summary of the method: (§1)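 Panel of three human tumour lines: MCF-7 breast carcinoma, NCI-H460 large cell lung carcinoma and SF-268 astrocytoma. The cytotoxicity protocol follows the group's earlier reports.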

[2] = test system: Staphylococcus aureus; assay: Antibacterial activity against Staphylococcus aureus by agar plate diffusion assay; type: functional
[3] = test system: Candida albicans; assay: Antifungal activity against Candida albicans by agar plate diffusion assay; type: functional, organism-based
[4] = biological target: 3',5'-cyclic-AMP phosphodiesterase 4B (Homo sapiens, UniProt Q07343); assay: Inhibition of human PDE4B2
[5] = test system: SF-268; assay: Cytotoxicity against human SF268 cells; type: functional, cell-based; summary of the method: as §1
[6] = test system: MCF7; assay: Cytotoxicity against human MCF7 cells; type: functional, cell-based; summary of the method: as §1
[7] = Inhibition of cAMP-PDE (unknown origin); design: species or system Homo sapiens
[8] = Inhibition of cGMP-PDE (unknown origin); design: species or system Homo sapiens

Sequence of 3',5'-cyclic-AMP phosphodiesterase 4B (Q07343 whole entry): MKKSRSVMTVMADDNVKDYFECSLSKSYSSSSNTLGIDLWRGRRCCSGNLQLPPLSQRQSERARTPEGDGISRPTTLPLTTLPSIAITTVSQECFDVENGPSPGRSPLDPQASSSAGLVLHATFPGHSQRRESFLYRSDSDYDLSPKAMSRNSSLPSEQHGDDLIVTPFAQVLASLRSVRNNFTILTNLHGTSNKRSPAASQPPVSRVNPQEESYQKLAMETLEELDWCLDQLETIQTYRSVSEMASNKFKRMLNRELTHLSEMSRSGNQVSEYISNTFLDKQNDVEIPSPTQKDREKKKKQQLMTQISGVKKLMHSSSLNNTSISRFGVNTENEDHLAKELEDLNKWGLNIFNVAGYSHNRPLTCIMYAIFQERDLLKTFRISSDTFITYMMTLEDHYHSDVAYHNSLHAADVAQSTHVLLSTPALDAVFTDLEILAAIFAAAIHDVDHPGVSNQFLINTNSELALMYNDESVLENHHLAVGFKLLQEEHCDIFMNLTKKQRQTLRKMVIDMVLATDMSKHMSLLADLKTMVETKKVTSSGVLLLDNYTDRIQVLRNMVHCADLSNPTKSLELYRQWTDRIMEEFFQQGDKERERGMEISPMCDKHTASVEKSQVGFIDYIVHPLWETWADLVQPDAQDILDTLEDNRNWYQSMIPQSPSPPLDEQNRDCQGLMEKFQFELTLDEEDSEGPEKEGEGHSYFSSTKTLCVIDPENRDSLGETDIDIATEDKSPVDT

MIC [2] | IC50 [4] | IC50 [7] | IC50 [8] | Structure (SMILES) | Activity [1] | Activity [3] | Activity [5] | Activity [6]
25 µg/mL (≈ 85.5 µM) | 31 µM | – | – | COc1c(O)c(-c2ccccc2)cc(O)c1-c1ccccc1 | Active | inactive | Active | Active
– | 44 µM | – | – | COC1=C(c2ccccc2)C(=O)C(OC)=C(c2ccccc2)C1=O [BETULINAN A] | inactive | – | inactive | inactive
25 µg/mL (≈ 86.1 µM) | 17 µM | – | – | COC1=C(c2ccccc2)C(=O)C=C(c2ccccc2)C1=O [BETULINAN C] | Active | inactive | Active | Active
– | – | 0.82 µM | 0.96 µM | COc1cc(-c2ccccc2)c(O)c(O)c1-c1ccccc1 [TERFEROL] | – | – | – | –
